For 9 compounds, IC50 results are on record in ChEMBL document CHEMBL1140331, “Iterative approach to the discovery of novel degarelix analogues: substitutions at positions 3, 7, and 8. Part II” (J Med Chem, 2005).

This assay concerns the target T1, Gonadotropin-releasing hormone receptor (Homo sapiens, UniProt P30968).
T1 sequence (P30968 whole entry): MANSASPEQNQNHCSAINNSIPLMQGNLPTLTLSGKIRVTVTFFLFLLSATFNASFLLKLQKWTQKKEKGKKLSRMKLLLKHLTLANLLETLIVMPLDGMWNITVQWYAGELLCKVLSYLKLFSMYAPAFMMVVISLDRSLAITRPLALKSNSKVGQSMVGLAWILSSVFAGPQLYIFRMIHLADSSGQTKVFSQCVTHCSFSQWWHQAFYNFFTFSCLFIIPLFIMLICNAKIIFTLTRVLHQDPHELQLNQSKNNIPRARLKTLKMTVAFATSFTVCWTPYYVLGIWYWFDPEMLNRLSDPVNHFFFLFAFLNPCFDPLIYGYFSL
In words: Antagonism of GnRH response in HEK293 cells expressing human GnRH receptor. In kind it is functional, cell-based. The essentials:
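HEK293 cells stably carrying cloned human GnRH receptor and luciferase reporter under LH α-subunit promoter; cultured in phenol red-free DMEM, 10% FBS, G418 0.4 mg/mL; plated 5×10^4 cells/well, overnight 37 °C. Compound (11 half-log concentrations, duplicate, 1% DMSO) preincubated 10 min, then GnRH 1 nM final, ≥5 h; luminescence read; % of control cps (blank-subtracted) gives IC50.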
For orientation: IC50 means the concentration needed to halve the response being measured. Higher therefore signals weaker potency. Consider `C#CC[C@H](NC(=O)[C@@H](Cc1ccc(NC(N)=O)cc1)NC(=O)[C@H](Cc1ccc(NC(=O)[C@@H]2CC(=O)NC(=O)N2)cc1)NC(=O)[C@H](CO)NC(=O)[C@@H](Cc1cccnc1)NC(=O)[C@@H](Cc1ccc(Cl)cc1)NC(=O)[C@@H](Cc1ccc2ccccc2c1)NC(C)=O)C(=O)N[C@@H](CCCCNC(C)C)C(=O)N1CCC[C@H]1C(=O)N[C@H](C)C(N)=O`, for which the IC50 turned out to be 2.11 nM. Next, `CC(=O)N[C@H](Cc1ccc2ccccc2c1)C(=O)N[C@H](Cc1ccc(Cl)cc1)C(=O)N[C@H](Cc1cccnc1)C(=O)N[C@@H](CO)C(=O)N[C@@H](Cc1ccc(NC(=O)[C@@H]2CC(=O)NC(=O)N2)cc1)C(=O)N[C@H](Cc1ccc(NC(N)=O)cc1)C(=O)N[C@@H](Cc1c[nH]cn1)C(=O)N[C@@H](CCCCNC(C)C)C(=O)N1CCC[C@H]1C(=O)N[C@H](C)C(N)=O`: 10.6 nM; `CC(=O)N[C@H](Cc1ccc2ccccc2c1)C(=O)N[C@H](Cc1ccc(Cl)cc1)C(=O)N[C@H](Cc1cccnc1)C(=O)N[C@@H](CO)C(=O)N[C@@H](Cc1ccc(NC(=O)[C@@H]2CC(=O)NC(=O)N2)cc1)C(=O)N[C@H](Cc1ccc(NC(N)=O)cc1)C(=O)N[C@@H](CC(C)C)C(=O)N[C@@H](CCCNC(C)C)C(=O)N1CCC[C@H]1C(=O)N[C@H](C)C(N)=O`: 1.72 nM. Next, `CNC(=O)C[C@H](NC(=O)[C@@H](Cc1ccc(NC(N)=O)cc1)NC(=O)[C@H](Cc1ccc(NC(=O)[C@@H]2CC(=O)NC(=O)N2)cc1)NC(=O)[C@H](CO)NC(=O)[C@@H](Cc1cccnc1)NC(=O)[C@@H](Cc1ccc(Cl)cc1)NC(=O)[C@@H](Cc1ccc2ccccc2c1)NC(C)=O)C(=O)N[C@@H](CCCCNC(C)C)C(=O)N1CCC[C@H]1C(=O)N[C@H](C)C(N)=O`: 25.8 nM; `CC(=O)N[C@H](Cc1ccc2ccccc2c1)C(=O)N[C@H](Cc1ccc(Cl)cc1)C(=O)N[C@H](Cc1cccnc1)C(=O)N[C@@H](CO)C(=O)N[C@@H](Cc1ccc(NC(=O)[C@@H]2CC(=O)NC(=O)N2)cc1)C(=O)N[C@H](Cc1ccc(NC(N)=O)cc1)C(=O)N[C@@H](CC(=O)N(C)C)C(=O)N[C@@H](CCCCNC(C)C)C(=O)N1CCC[C@H]1C(=O)N[C@H](C)C(N)=O`: 48.9 nM; `CC(=O)N[C@H](Cc1ccc2ccccc2c1)C(=O)N[C@H](Cc1ccc(Cl)cc1)C(=O)N[C@H](Cc1cccnc1)C(=O)N[C@@H](CO)C(=O)N[C@@H](Cc1ccc(NC(=O)[C@@H]2CC(=O)NC(=O)N2)cc1)C(=O)N[C@H](Cc1ccc(NC(N)=O)cc1)C(=O)N[C@@H](CS)C(=O)N[C@@H](CCCCNC(C)C)C(=O)N1CCC[C@H]1C(=O)N[C@H](C)C(N)=O`: 178 nM.

For the compound `CC(=O)N[C@H](Cc1ccc2ccccc2c1)C(=O)N[C@H](Cc1ccc(Cl)cc1)C(=O)N[C@H](CNCc1ccccn1)C(=O)N[C@@H](CO)C(=O)N[C@@H](Cc1ccc(NC(=O)[C@@H]2CC(=O)NC(=O)N2)cc1)C(=O)N[C@H](Cc1ccc(NC(N)=O)cc1)C(=O)N[C@@H](CC(C)C)C(=O)N[C@@H](CCCCNC(C)C)C(=O)N1CCC[C@H]1C(=O)N[C@H](C)C(N)=O`, the IC50 was determined as 2.71 nM. Next, `CC(=O)N[C@H](Cc1ccc2ccccc2c1)C(=O)N[C@H](Cc1ccc(Cl)cc1)C(=O)N[C@H](Cc1cccnc1)C(=O)N[C@@H](CO)C(=O)N[C@@H](Cc1ccc(NC(=O)[C@@H]2CC(=O)NC(=O)N2)cc1)C(=O)N[C@H](Cc1ccc(NC(N)=O)cc1)C(=O)N[C@@H](CC(N)=O)C(=O)N[C@@H](CCCCNC(C)C)C(=O)N1CCC[C@H]1C(=O)N[C@H](C)C(N)=O`: 9.18 nM; `CC(=O)N[C@H](Cc1ccc2ccccc2c1)C(=O)N[C@H](Cc1ccc(Cl)cc1)C(=O)N[C@H](Cc1cccnc1)C(=O)N[C@@H](CO)C(=O)N[C@@H](Cc1ccc(NC(=O)[C@@H]2CC(=O)NC(=O)N2)cc1)C(=O)N[C@H](Cc1ccc(NC(N)=O)cc1)C(=O)N[C@@H](Cc1ccc(O)cc1)C(=O)N[C@@H](CCCCNC(C)C)C(=O)N1CCC[C@H]1C(=O)N[C@H](C)C(N)=O`: 2.85 nM.
